What was measured:
[1] = molecular target: T1, Cannabinoid receptor 1 (Homo sapiens, UniProt P21554); test: Displacement of [3H]-CP55940 from human recombinant CB1 receptor expressed in CHO-K1 cell membrane measured after 3 hrs by scintillation spectrometry; format: cell membranes
[2] = molecular target: T2, Cannabinoid receptor 2 (Homo sapiens, UniProt P34972); test: Displacement of [3H]-CP55940 from human recombinant CB2 receptor expressed in CHO-K1 cell membrane measured after 3 hrs by scintillation spectrometry; format: cell membranes; details: read-out: Ki
[3] = molecular target: T1, Cannabinoid receptor 1; test: Displacement of [3H]-CP55940 from human recombinant CB1 receptor expressed in CHO-K1 cell membrane at 1 uM measured after 3 hrs by scintillation spectrometry; format: cell membranes; details: filed as agonist
[4] = molecular target: T2, Cannabinoid receptor 2; test: Displacement of [3H]-CP55940 from human recombinant CB2 receptor expressed in CHO-K1 cell membrane at 1 uM measured after 3 hrs by scintillation spectrometry; format: cell membranes; details: filed as agonist
[5] = molecular target: T2, Cannabinoid receptor 2; test: Agonist activity at human recombinant CB2 receptor expressed in CHO-K1 cell membrane assessed as increase in GTPgammaS binding at 1 uM pretreated for 30 mins followed by [35S]GTPgammaS addition for 90 mins by [35S]GTP-gammaS binding assay relative to CP55940; format: functional, cell membranes; details: filed as agonist, time 120.0 min
Summary of the method: (§1)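 Membranes (5 μg) from PathHunter CHOK1 cells stably expressing hCB1 or hCB2 pre-incubated 30 min at room temperature with test ligand at 1 μM final, 1 μM GDP and 5 μg saponin in Tris-HCl pH 7.4, MgCl2, NaCl, EDTA, BSA, DTT. [35S]GTPγS (0.3 nM final) was then added for 90 min at 25 °C. Filtration on GF/B. Emax given relative to CP55,940 (100%), two experiments in duplicate.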

[6] = species: Homo sapiens; test: Selectivity ratio of Ki for human recombinant CB2 receptor expressed in CHO-K1 cell membrane to Ki for human recombinant CB1 receptor expressed in CHO-K1 cell membrane; format: cell-based
[7] = molecular target: T1, Cannabinoid receptor 1; test: Agonist activity at human recombinant CB1 receptor expressed in CHO-K1 cell membrane assessed as increase in GTPgammaS binding at 1 uM pretreated for 30 mins followed by [35S]GTPgammaS addition for 90 mins by [35S]GTP-gammaS binding assay relative to CP55940; format: functional, cell membranes; details: time 120.0 min; summary of the method: as §1
[8] = molecular target: T1, Cannabinoid receptor 1; test: Agonist activity at human recombinant CB1 receptor expressed in CHO-K1 cell membrane assessed as increase in GTPgammaS binding pretreated for 30 mins followed by [35S]GTPgammaS addition for 90 mins by [35S]GTP-gammaS binding assay; format: functional, cell membranes
Summary of the method: (§2)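 Concentration-response [35S]GTPγS binding on 5 μg hCB1 or hCB2 CHOK1 membranes. Ligand, 1 μM GDP and saponin pre-incubated 30 min at room temperature, then 0.3 nM [35S]GTPγS added for 90 min at 25 °C. Filtration read-out. Three experiments in duplicate.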

[9] = molecular target: T2, Cannabinoid receptor 2; test: Agonist activity at human recombinant CB2 receptor expressed in CHO-K1 cell membrane assessed as increase in GTPgammaS binding pretreated for 30 mins followed by [35S]GTPgammaS addition for 90 mins by [35S]GTP-gammaS binding assay; format: functional, cell membranes; summary of the method: as §2

T1 sequence (P21554 whole entry): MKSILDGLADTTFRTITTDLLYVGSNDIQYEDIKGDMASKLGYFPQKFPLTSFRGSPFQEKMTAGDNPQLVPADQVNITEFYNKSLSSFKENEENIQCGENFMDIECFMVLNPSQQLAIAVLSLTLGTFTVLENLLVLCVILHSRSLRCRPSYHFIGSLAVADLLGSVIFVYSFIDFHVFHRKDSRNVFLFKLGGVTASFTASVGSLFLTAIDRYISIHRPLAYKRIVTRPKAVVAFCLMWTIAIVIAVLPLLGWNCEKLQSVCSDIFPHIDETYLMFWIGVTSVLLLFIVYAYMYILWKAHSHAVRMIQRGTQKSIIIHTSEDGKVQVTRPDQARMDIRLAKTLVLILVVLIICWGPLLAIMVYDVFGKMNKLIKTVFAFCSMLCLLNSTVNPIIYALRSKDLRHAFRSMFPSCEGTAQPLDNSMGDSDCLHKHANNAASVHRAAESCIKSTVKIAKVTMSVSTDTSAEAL
T2 sequence (P34972 whole entry): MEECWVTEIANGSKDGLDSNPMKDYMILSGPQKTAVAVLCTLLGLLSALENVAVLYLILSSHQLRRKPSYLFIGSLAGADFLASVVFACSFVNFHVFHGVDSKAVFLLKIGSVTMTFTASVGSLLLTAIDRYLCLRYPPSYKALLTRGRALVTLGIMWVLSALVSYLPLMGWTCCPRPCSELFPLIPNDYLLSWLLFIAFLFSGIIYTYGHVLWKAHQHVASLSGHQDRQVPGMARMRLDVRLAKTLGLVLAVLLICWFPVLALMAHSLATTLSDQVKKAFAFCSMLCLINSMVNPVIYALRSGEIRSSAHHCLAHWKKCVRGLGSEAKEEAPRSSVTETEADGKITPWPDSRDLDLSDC

Compound	Ki ([1]; read-out: pKi (converted))	Ki [2]	inhibition [3]	inhibition [4]	Emax [5]	Ratio Ki [6]	Ki ([1]; read-out: Ki)	Emax [7]	EC50 [8]	EC50 [9]
CCCCc1cc2c(O)cc(C3(CCCC)CCCCC3)cc2oc1=O	> 1000 nM	12.5 nM	48%	> 50%	65%	79	–	–	–	–
CCCCC1(c2cc(O)c3cc(CCC)c(=O)oc3c2)CCCCC1	–	6.5 nM	> 50%	> 50%	62%	–	159 nM	23%	1120 nM	4.51 nM

Reference: ChEMBL document CHEMBL4842314, “Synthesis and SAR evaluation of coumarin derivatives as potent cannabinoid receptor agonists” (Eur J Med Chem, 2021)
